Laboratory results from ChEMBL document CHEMBL4732157, “A theranostic probe of indoleamine 2,3-dioxygenase 1 (IDO1) for small molecule cancer immunotherapy” (Eur J Med Chem, 2021).
The source made the active and inactive calls. The calls are words filed in the database; no cut-off is given here.

Tests used:
HeLa = assay: Cytotoxicity against human HeLa cells assessed as reduction in cell viability measured after 72 hrs by CCK8 assay; format: cell-based
In short: (§1)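 Log-phase HeLa or CT26 cells were seeded at 6 × 10³ per well and grown 24 h at 37 °C, 5% CO₂. Cells were treated with a concentration series in triplicate for 72 h. Medium was then replaced with medium containing 10% CCK8 and incubated a further 40 min.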

CT26 [1] = assay: Cytotoxicity against mouse CT26 cells assessed as reduction in cell viability measured after 72 hrs by CCK8 assay; format: cell-based; conditions: CT26, 72 h; in short: as §1
[2] = target: T1, Indoleamine 2,3-dioxygenase 1 (Homo sapiens, UniProt P14902); assay: Binding affinity to recombinant human IDO1 expressed in Escherichia coli BL21 (DE3) assessed as increase in fluorescence intensity at 10 uM measured after 60 mins by fluorescence assay relative to control
In short: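 Human IDO1 was expressed in E. coli BL21(DE3), induced with 0.4 mM IPTG at OD600 0.6 for 18 h at 18 °C, then purified on Ni column (0–250 mM imidazole gradient) and gel filtration. Probe was titrated with increasing IDO1 in 10 mM PBS, pH 7.4, 1% DMSO, for 60 min at room temperature. Fluorescence: excitation 465 nm, emission 532 nm. Detection limit was taken at signal-to-noise ratio 3.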
Target sequence in this assay (P14902 whole entry, looked up): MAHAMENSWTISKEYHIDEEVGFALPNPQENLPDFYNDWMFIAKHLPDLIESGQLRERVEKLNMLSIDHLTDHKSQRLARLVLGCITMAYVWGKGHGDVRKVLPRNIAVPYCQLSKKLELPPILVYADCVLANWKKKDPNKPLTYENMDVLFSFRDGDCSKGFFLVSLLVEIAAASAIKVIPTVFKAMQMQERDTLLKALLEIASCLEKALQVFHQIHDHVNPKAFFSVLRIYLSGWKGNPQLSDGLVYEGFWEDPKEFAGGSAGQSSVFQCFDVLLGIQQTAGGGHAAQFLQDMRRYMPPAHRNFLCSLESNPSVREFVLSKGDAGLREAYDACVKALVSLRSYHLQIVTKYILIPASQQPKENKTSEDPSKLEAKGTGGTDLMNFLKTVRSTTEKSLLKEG

Trypsin (Homo sapiens) = Trypsin (Homo sapiens) (UniProt P07477+P07478+P35030); assay: Binding affinity to trypsin (unknown origin) assessed as change in fluorescence intensity at 10 uM measured after 60 mins by fluorescence assay; format: protein assay
In short: (§2)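 Selectivity panel: probe was incubated with each enzyme or biomolecule in 10 mM PBS, pH 7.4, containing 1% DMSO, for 60 min at room temperature. Fluorescence intensity was read at 532 nm with excitation at 465 nm.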

Escherichia coli = assay: Binding affinity to Escherichia coli beta-galactosidase assessed as change in fluorescence intensity at 10 uM measured after 60 mins by fluorescence assay; in short: as §2
[3] = target: T1, Indoleamine 2,3-dioxygenase 1; assay: Binding affinity to IDO1 in IFNgamma-stimulated human HeLa cells at 3.5 nM measured after 5 mins by Hoechst staining based confocal fluorescence imaging analysis
In short: (§3)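 Living HeLa cells, either unstimulated or stimulated with IFN-γ (50 ng/mL, 12 h), were stained with Hoechst for 20 min and then with probe for 5 min before confocal imaging in the green channel.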
Target sequence in this assay (P14902 whole entry, looked up): as above

Homo sapiens = organism: Homo sapiens; assay: Binding affinity to chymotrypsin (unknown origin) assessed as change in fluorescence intensity at 10 uM measured after 60 mins by fluorescence assay; in short: as §2
Albumin [4] = target: Albumin (Bos taurus, UniProt P02769); assay: Binding affinity to bovine serum albumin assessed as change in fluorescence intensity at 10 uM measured after 60 mins by fluorescence assay; format: ADME; conditions: cattle, isolated protein, 1 h; in short: as §2
Sequence of Albumin (Bos taurus, UniProt P02769) (P02769 whole entry): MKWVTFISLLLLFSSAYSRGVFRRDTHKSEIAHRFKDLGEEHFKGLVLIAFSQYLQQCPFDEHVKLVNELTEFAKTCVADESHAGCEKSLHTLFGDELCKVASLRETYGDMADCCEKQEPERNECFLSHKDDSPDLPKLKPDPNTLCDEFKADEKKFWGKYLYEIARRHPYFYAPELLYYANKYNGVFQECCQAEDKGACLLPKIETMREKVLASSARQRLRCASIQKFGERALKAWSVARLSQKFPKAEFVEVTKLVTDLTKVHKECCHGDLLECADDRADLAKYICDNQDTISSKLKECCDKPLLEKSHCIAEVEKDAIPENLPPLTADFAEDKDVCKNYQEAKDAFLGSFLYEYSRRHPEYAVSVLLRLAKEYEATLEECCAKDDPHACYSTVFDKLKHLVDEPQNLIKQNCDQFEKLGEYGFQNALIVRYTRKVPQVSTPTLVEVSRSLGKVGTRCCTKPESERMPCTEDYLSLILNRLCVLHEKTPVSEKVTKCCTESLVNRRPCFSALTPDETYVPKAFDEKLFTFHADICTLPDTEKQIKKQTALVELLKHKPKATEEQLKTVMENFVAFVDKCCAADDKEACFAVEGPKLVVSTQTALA

[5] = target: T1, Indoleamine 2,3-dioxygenase 1; assay: Binding affinity to IDO1 in IFNgamma-stimulated human HeLa cells at 3.5 nM measured after 5 mins in presence of IDO1 inhibitor epacadostat by Hoechst staining based confocal fluorescence imaging analysis; in short: as §3
Target sequence in this assay (P14902 whole entry, looked up): as the sequence (P14902 whole entry, looked up) above

[6] = Binding affinity to GSH assessed as change in fluorescence intensity at 10 uM measured after 60 mins by fluorescence assay; in short: as §2
Albumin [7] = target: Albumin (Homo sapiens, UniProt P02768); assay: Binding affinity to human serum albumin assessed as change in fluorescence intensity at 10 uM measured after 60 mins by fluorescence assay; format: ADME; conditions: isolated protein, 1 h; in short: as §2
Sequence of Albumin (Homo sapiens, UniProt P02768) (P02768 whole entry): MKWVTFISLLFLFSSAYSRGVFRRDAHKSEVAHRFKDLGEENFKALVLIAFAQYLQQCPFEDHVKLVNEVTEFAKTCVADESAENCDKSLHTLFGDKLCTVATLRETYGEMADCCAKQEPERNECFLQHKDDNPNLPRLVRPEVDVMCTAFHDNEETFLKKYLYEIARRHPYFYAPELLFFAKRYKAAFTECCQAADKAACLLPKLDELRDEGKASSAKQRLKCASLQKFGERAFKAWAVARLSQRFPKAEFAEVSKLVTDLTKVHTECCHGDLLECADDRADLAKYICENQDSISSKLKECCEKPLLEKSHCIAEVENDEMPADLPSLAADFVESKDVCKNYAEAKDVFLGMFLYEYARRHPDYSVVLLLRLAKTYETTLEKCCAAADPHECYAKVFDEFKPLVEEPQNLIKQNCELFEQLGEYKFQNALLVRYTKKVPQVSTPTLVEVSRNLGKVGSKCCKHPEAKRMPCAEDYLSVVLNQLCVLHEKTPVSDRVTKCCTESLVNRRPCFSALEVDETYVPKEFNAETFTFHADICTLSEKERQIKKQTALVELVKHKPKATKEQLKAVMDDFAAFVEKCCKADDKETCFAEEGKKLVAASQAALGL

[8] = target: T1, Indoleamine 2,3-dioxygenase 1; assay: Inhibition of IDO1 in IFNgamma-stimulated human HeLa cells using tryptophan as substrate measured after 48 hrs
Target sequence in this assay (P14902 whole entry): as the sequence (P14902 whole entry, looked up) above

[9] = target: T1, Indoleamine 2,3-dioxygenase 1; assay: Inhibition of recombinant human IDO1 expressed in Escherichia coli BL21 (DE3) using tryptophan as substrate
Target sequence in this assay (P14902 whole entry): as the sequence (P14902 whole entry, looked up) above

Aspergillus oryzae = assay: Binding affinity to oryzae beta-galactosidase assessed as change in fluorescence intensity at 10 uM measured after 60 mins by fluorescence assay; in short: as §2
[10] = Drug uptake in human HeLa cells at 3.5 nM measured after 5 mins by Hoechst staining based confocal fluorescence imaging analysis; format: ADME, cell-based; conditions: 0.0035 µM; in short: as §3
Bos taurus = organism: Bos taurus; assay: Binding affinity to bovine hemoglobin assessed as change in fluorescence intensity at 10 uM measured after 60 mins by fluorescence assay; in short: as §2
CT26 [11] = assay: Antitumor activity against mouse CT26 cells implanted in BALB/c mouse assessed as tumor growth inhibition at 100 mg/kg, po administered daily for 12 days relative to control; format: functional; conditions: 288 h, time 12 day, read-out: TGI
In short: (§4)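 Female Balb/c mice, 4–5 weeks old, were inoculated subcutaneously in the right forelimb with 5 × 10⁵ log-phase CT26 cells in RPMI. Once tumors reached about 50 mm³, mice were randomized (n = 5 per group) and dosed orally at 100 mg/kg daily. Tumor length, width and body weight were recorded every other day, with V = ½ab². Mice were sacrificed when control tumors approached 2000 mm³. TGI = (Vcontrol − Vcompound)/Vcontrol at the last day. Data are mean ± SEM; Student's t-test.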

[12] = target: T1, Indoleamine 2,3-dioxygenase 1; assay: Binding affinity to IDO1 in IFNgamma-stimulated human HeLa cells at 5 nM measured after 5 mins in presence of IDO1 inhibitor epacadostat by Hoechst staining based confocal fluorescence imaging analysis; in short: as §3
Target sequence in this assay (P14902 whole entry, looked up): as above

[13] = Toxicity in BALB/c mouse implanted with mouse CT26 cells assessed as loss of body weight at 100 mg/kg, po administered daily for 12 days measured every other day during compound dosing; format: organism-based; conditions: in vivo, 288 h, time 12 day; in short: as §4
[14] = Drug uptake in human HeLa cells at 5 nM measured after 5 mins by Hoechst staining based confocal fluorescence imaging analysis; format: ADME, cell-based; conditions: 0.005 µM; in short: as §3
[15] = target: T1, Indoleamine 2,3-dioxygenase 1; assay: Binding affinity to IDO1 in IFNgamma-stimulated human HeLa cells at 5 nM measured after 5 mins by Hoechst staining based confocal fluorescence imaging analysis; in short: as §3
Target sequence in this assay (P14902 whole entry, looked up): as above

Row | Activity [2] | Activity (Trypsin (Homo sapiens)) | Activity (Escherichia coli) | Activity (Homo sapiens) | Activity (Albumin [4]) | Activity [6] | Activity (Albumin [7]) | IC50 [8] | IC50 [9] | Activity (Aspergillus oryzae) | Activity (Bos taurus) | Activity [15] | Structure (SMILES) | IC50 (HeLa) | IC50 (CT26 [1]) | inhibition in vivo at 100 mg/kg (CT26 [11]) | further results
1 | Active | inactive | inactive | inactive | Not Active | inactive | Not Active | 15 nM | 28 nM | inactive | inactive | – | O=[N+]([O-])c1ccc(NCCNc2nonc2/C(=N/O)Nc2ccc(F)c(Br)c2)c2nonc12 | > 100000 nM | > 100000 nM | – | Activity [3]: Active; Activity [5]: inactive; Drug uptake [10]: Not Active
2 | – | inactive | inactive | inactive | Not Active | inactive | Not Active | 10 nM | 12 nM | inactive | inactive | Active | O=C(CCNc1ccc([N+](=O)[O-])c2nonc12)NCCNc1nonc1/C(=N/O)Nc1ccc(F)c(Br)c1 | > 100000 nM | > 100000 nM | 46% | fold change (FC) [2]: 5; Activity [12]: inactive; Activity [13]: Non-Toxic; Drug uptake [14]: Not Active
3 | inactive | inactive | inactive | inactive | Not Active | inactive | Not Active | > 5000 nM | 1320 nM | inactive | inactive | inactive | O=C(CNc1ccc([N+](=O)[O-])c2nonc12)NCCNc1nonc1/C(=N/O)Nc1ccc(F)c(Br)c1 | > 100000 nM | > 100000 nM | – | –
4 | – | – | – | – | – | – | – | – | – | – | – | – | NS(=O)(=O)NCCNc1nonc1/C(=N/O)Nc1ccc(F)c(Br)c1 [EPACADOSTAT] | > 100000 nM | > 100000 nM | 49% | –
